From ChEMBL document CHEMBL3397022, “Absolute structures and bioactivities of euryspongins and eurydiene obtained from the marine sponge Euryspongia sp. collected at Iriomote Island” (Bioorg Med Chem, 2015)

Legend:
Jurkat = experiment: Cytotoxicity against human Jurkat cells after 48 hrs by MTT assay; assay type: cell-based
Summary of the method: (§1)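 Cells grown exponentially in RPMI-1640 with 10% FBS, penicillin and streptomycin at 37 °C, 5.0% CO2. Seeding: HCT-15 at 1.0 × 10^4 cells/well, Jurkat at 2.0 × 10^4 cells/well. Samples added in MeOH and incubated 48 h at 37 °C. MTT and lysis solution (40% DMF, 20% SDS, 2.0% acetic acid, 0.030% HCl) added, then shaken overnight at room temperature. Read at 570 nm.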

[1] = Cytotoxicity against human HCT15 cells after 48 hrs by MTT assay; assay type: cell-based; details: HCT-15, 48 h; summary of the method: as §1
[2] = Cytotoxicity against human HuH7 cells […] by MTT assay; assay type: cell-based; details: Huh-7
Summary of the method: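 Huh-7 MTT assay: after sample treatment, MTT (5.0 mg/mL stock in saline) added for 90 min at 37 °C. Plate centrifuged at 300 × g for 5 min and supernatant removed. Cells solubilized in 0.040 N HCl in 2-propanol. Absorbance read at 590 nm; survival (%) calculated relative to untreated control.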

[3] = target: T1, Tyrosine-protein phosphatase non-receptor type 1 (Homo sapiens, UniProt P18031); experiment: Inhibition of PTP1B (unknown origin) using pNPP as substrate incubated for 10 mins prior to substrate addition measured after 30 mins by microplate reader analysis
T1 sequence (P18031 whole entry): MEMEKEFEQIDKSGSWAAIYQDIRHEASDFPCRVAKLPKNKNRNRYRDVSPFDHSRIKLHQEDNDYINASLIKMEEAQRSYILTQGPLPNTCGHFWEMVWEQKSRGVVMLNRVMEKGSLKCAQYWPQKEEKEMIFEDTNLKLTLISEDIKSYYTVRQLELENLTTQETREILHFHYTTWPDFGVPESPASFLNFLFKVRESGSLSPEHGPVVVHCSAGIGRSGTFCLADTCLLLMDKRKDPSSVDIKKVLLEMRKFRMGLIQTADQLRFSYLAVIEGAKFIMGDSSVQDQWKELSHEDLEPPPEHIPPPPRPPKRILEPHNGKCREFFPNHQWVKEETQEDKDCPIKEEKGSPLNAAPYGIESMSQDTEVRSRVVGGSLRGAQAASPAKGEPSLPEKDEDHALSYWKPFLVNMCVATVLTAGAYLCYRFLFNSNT

Compound | IC50 [3] [µM] | IC50 (Jurkat) [µM] | IC50 [1] [µM] | IC50 [2] [µM]
CC1=C[C@@H]2CC(C)(C)[C@H]1/C=C\c1ccoc12 [REL-DEHYDROEURYSPONGIN A] |  | > 45 | > 45 | > 100
CC1=C[C@@H]2CC(C)(C)[C@H]1C[C@@H](O)C1=CC(=O)O[C@H]12 | > 40 | > 40 | > 40 | 
C=C/C=C(/CO)c1cc(O)ccc1O | > 50 | > 50 | > 50 | 

Continued, in another order:

IC50 [3] [µM] | Compound | IC50 (Jurkat) [µM] | IC50 [1] [µM] | IC50 [2] [µM]
> 40 | CC1=C[C@@H]2CC(C)(C)[C@H]1C[C@@H](O)c1ccoc12 | > 40 | > 40 | > 100
> 40 | C=C/C=C1/CO[C@]2(OC)CC[C@@H](O)[C@@H](O)[C@@H]12 | > 40 | > 40 | 
> 35 | CO[C@@]12OC(=O)C=C1[C@H](O)C[C@H]1C(C)=C[C@@H]2CC1(C)C | > 35 | > 35 | 
